Data published in ChEMBL document CHEMBL1773034 (J Nat Prod, 2011).
Active and inactive are the calls of the source. No cut-off for these calls is given here.

Key:
THP-1 [1] = assay: Antiinflammatory activity against human THP1 cells assessed as increase in LPS-induced ZFP36 gene expression at 10 uM pretreated for 1 hr before LPS challenge measured after 4 hrs by RT-qPCR relative to control
THP-1 [2] = assay: Antiinflammatory activity against human THP1 cells of assessed as inhibition of LPS-induced TNFalpha gene expression at 10 uM pretreated for 1 hr before LPS challenge measured after 2 to 10 hrs by RT-qPCR; format: functional, cell-based
Procedure, shortened: (§1)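 THP-1 monocytes, PMA-differentiated to macrophages, pretreated 1 h with compound in DMSO (0.1% final), then stimulated with 1 μg/mL LPS. Cells lysed in wells at 2, 4, 6 and 10 h post-LPS; TaqMan two-step RT-qPCR, ROX-normalized, ΔΔCT with unstimulated control set to 1. Means ± SE, three independent experiments.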

RAW264.7 [3] = assay: Antiinflammatory activity against mouse RAW264.7 cells assessed as nitric oxide production; format: functional, cell-based
THP-1 [4] = assay: Antiinflammatory activity against human THP1 cells of assessed as inhibition of LPS-induced TNFalpha protein synthesis at 10 uM pretreated for 1 hr before LPS challenge measured after 2 to 10 hrs; format: functional, cell-based
[5] = Cytotoxicity against human THP1 cells after 24 hrs by erythrosin B staining; format: cell-based; conditions: THP-1 cells, read-out: LD50
Procedure, shortened: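 THP-1 monocytes given five increasing concentrations (1-50 μM for the flavone; 1-100 μM for indomethacin) from DMSO stocks, final DMSO 0.1%, in RPMI 1640 with 10% FBS. Incubated 24 h at 37 C, 5% CO2. Cells were mixed 1:1 with 0.1% erythrosin B in PBS and counted by hemocytometer, with unstained cells taken as viable. LD50 was calculated from dose-response curves.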

THP-1 [6] = assay: Antiinflammatory activity against human THP1 cells assessed as inhibition of LPS-induced NFKB p65 subunit translocation to nucleus at 10 uM pretreated for 1 hr before LPS challenge relative to control; format: functional
Procedure, shortened: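 PMA-differentiated THP-1 macrophages pretreated 1 h (0.1% DMSO vehicle), then 1 μg/mL E. coli 0111:B4 LPS; harvested 1 h after LPS by trypsinization/scraping. Cytoplasmic and nuclear fractions separated; p65 quantified in each by transcription-factor ELISA-type kit, cytoplasm/nuclear ratio calculated. Means ± SE, three independent experiments, three measurements each.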

[7] = target: T1, Prostaglandin G/H synthase 2 (Homo sapiens, UniProt P35354); assay: Inhibition of human recombinant COX-2 assessed as PGE2 production from arachidonic acid after 20 mins enzyme immunoassay
T1 sequence (P35354 whole entry): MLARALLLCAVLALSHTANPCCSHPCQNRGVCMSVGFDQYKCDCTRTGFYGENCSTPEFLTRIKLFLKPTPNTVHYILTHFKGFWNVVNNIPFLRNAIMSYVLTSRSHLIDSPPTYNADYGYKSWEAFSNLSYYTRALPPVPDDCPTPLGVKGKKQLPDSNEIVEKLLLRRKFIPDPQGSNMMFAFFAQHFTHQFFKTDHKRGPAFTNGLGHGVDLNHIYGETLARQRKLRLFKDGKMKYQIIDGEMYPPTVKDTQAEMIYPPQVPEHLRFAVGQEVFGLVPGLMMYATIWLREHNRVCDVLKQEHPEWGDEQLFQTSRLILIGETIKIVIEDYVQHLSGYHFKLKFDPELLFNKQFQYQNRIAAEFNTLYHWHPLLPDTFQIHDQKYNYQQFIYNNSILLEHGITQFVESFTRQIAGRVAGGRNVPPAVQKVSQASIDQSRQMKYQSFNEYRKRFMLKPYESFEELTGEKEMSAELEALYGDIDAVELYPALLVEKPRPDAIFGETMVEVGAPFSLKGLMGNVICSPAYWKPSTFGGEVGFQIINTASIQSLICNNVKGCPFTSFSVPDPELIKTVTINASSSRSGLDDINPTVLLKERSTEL

RAW264.7 [8] = assay: Antiinflammatory activity against mouse RAW264.7 cells assessed as iNOS gene expression; format: functional, cell-based
THP-1 [9] = assay: Antiinflammatory activity against human THP1 cells assessed as inhibition of LPS-induced ZFP36 gene expression at 10 uM pretreated for 1 hr before LPS challenge measured after 2 hrs by RT-qPCR relative to control; format: functional
Procedure, shortened: as §1

THP-1 [10] = assay: Antiinflammatory activity against human THP1 cells of assessed as inhibition of LPS-induced TNFalpha protein synthesis at 10 uM pretreated for 1 hr before LPS challenge measured after 2 to 10 hrs relative to control; format: functional
[11] = target: T2, Prostaglandin G/H synthase 1 (Ovis aries, UniProt P05979); assay: Inhibition of ram seminal vesicle COX-1 assessed as PGE2 production from arachidonic acid after 20 mins enzyme immunoassay; format: tissue-based
T2 sequence (P05979 whole entry): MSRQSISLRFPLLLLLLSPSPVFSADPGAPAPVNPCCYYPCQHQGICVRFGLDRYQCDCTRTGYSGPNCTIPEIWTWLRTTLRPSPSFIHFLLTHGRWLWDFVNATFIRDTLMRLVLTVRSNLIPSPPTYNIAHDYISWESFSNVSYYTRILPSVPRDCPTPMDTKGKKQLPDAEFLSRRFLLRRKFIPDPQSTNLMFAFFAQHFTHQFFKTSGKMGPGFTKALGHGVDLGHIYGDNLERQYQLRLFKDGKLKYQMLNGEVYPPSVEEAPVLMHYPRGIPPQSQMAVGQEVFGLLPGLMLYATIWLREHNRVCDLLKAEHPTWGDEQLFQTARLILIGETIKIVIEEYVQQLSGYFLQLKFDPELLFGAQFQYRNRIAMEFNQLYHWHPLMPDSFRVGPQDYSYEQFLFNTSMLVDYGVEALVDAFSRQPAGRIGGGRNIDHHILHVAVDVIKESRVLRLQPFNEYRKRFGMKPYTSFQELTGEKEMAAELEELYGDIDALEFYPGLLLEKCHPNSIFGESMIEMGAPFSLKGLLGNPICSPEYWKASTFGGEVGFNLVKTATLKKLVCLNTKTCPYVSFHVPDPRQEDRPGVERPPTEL

THP-1 [12] = assay: Antiinflammatory activity against human THP1 cells of assessed as inhibition of LPS-induced TNFalpha gene expression at 10 uM pretreated for 1 hr before LPS challenge measured after 2 hrs by RT-qPCR relative to control; format: functional
Procedure, shortened: as §1

[13] = Selectivity ratio of IC50 for human recombinant COX2 to IC50 for ram seminal vesicle COX1; format: tissue-based
Procedure, shortened: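 Enzymes were human recombinant COX-2 (0.5 unit/reaction) and ram seminal vesicle COX-1 (1 unit/reaction), in 0.1 M Tris/HCl pH 8.0 with 5 μM hematin, 18 mM L-epinephrine, 50 μM EDTA. Compound in DMSO was preincubated 5 min at room temperature, then arachidonic acid was added for 20 min at 37 °C. PGE2 was read by competitive EIA at 405 nm. IC50 came from regression on ≥3 concentrations, with four independent experiments. Selectivity was taken as the COX-2/COX-1 IC50 ratio.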

THP-1 [14] = assay: Antiinflammatory activity against human THP1 cells of assessed as inhibition of LPS-induced COX-2 gene expression at 10 uM pretreated for 1 hr before LPS challenge measured after 4 hrs by RT-qPCR; format: functional, cell-based
Procedure, shortened: as §1

Compound	Ratio (THP-1 [1])	Activity (THP-1 [2])	Activity (RAW264.7 [3])	Activity (THP-1 [4])	CC50 at 24 h [5] [µM]	fold change (FC) (THP-1 [6])	IC50 [7] [nM]	Activity (RAW264.7 [8])	fold change (FC) (THP-1 [9])	Ratio (THP-1 [10])	IC50 [11] [nM]	Ratio (THP-1 [12])	Ratio IC50 [13]	Activity (THP-1 [14])	Activity (THP-1 [6])	Activity (THP-1 [9])
CC(C)=CCc1c(-c2ccc(O)cc2O)oc2cc3c(c(O)c2c1=O)C=CC(C)(C)O3 [CUDRAFLAVONE B]	2	Active	Dose-dependent effect	Active	47.6	3.2	2500	Dose-dependent effect	5.8	20	1500	5.8	1.7	Active	–	–
COc1ccc2c(c1)c(CC(=O)O)c(C)n2C(=O)c1ccc(Cl)cc1 [INDOMETHACIN]	–	Active	–	–	> 100	–	–	–	–	–	–	–	–	–	Active	Active
